Data set [1] can be described thus: folding enthalpy; higher = less favourable; fluorescence melt of hairpins on a sequencing array, two-state fit. The following applies: sodium 0.088 M. The method in brief: (§1)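 Hairpins were imaged by Cy3 fluorescence on a sequenced MiSeq flow cell with annealed Cy3 and quencher oligos, in 50 mM Na-HEPES pH 8.0, 25 mM NaCl, in 2.5 °C steps up to 60 °C. Bootstrapped two-state fits of normalised signals gave melting temperature and folding enthalpy. Four replicates were combined by inverse variance, and fitted temperatures were raised by 9.35 °C to match UV melts.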

Data set [2] is described as follows: melting temperature; fluorescence melt of hairpins on a sequencing array, two-state fit, raised by 9.35 °C to match UV melts. The following applies: sodium 0.088 M. The procedure, abridged: as §1

Take GTACGGAAACGTAC (((((....))))): the folding enthalpy in data set [1] is -32.4 kcal/mol. The Tm in data set [2] was found to be 53.7 °C.
In the same order, the values of GATCAAAAATTTGATC ((((((....)))))) are -28.7 kcal/mol and 39 °C.
In the same order, the values of GCGTCCGGAAACGGGTGC ((..(((....)))..)) are -30.8 kcal/mol and 51.2 °C.
The corresponding values for GAATGCGAAAGCAGTTTC ((((((....)))..))) are -11.7 kcal/mol and 31.3 °C.
Take GATCAAAGACTTGATC ((((((....)))))): in data set [1], the folding enthalpy was -25.1 kcal/mol. Also, the Tm in data set [2] came out at 39.2 °C.
In the same order, the values of GATCACTGGAGTGATC ((((((....)))))) are -48.7 kcal/mol and 55.7 °C.
In the same order, the values of GCTGAGGGAAACCTTAGC (((.(((....))).))) are -33.7 kcal/mol and 47.1 °C.
The corresponding values for GCTATGGGAAACTATAGC (((((.(....).))))) are -33.3 kcal/mol and 43.7 °C.
Take GAGATGGGAAACTATCTC (((((.(....).))))): the folding enthalpy in data set [1] was -32 kcal/mol. Moreover, in data set [2], the Tm stood at 40.7 °C.
The corresponding values for GCCGCTGGAAACAGCGAC (.(((((....))))).) are -13.9 kcal/mol and 52.6 °C.
In the same order, the values of CGCCCTCGGAAACGAGCG (((..(((....)))))) are -12.2 kcal/mol and 34.5 °C.
The corresponding values for GATCAGGTGCTGATC ((((((...)))))) are -39 kcal/mol and 48.6 °C.
GTTGACGGAAACATCAAC (((((.(....).))))): the folding enthalpy in data set [1] was -31.8 kcal/mol. Also, in data set [2], the Tm was 37.2 °C.
The corresponding values for GCGATACGAAAGTACCGC (((.(((....))).))) are -43.2 kcal/mol and 54.2 °C.
The corresponding values for GGATTCGGAAACGAGTCC (((.(((....))).))) are -35.7 kcal/mol and 51.1 °C.
As to GCCTGGCGAAAGCCGTGC ((..(((....)))..)), the folding enthalpy in data set [1] was -12.9 kcal/mol. Moreover, the Tm in data set [2] was 48.8 °C.
In the same order, the values of GGACAGGCGAAAGCCTCC (((..(((....)))))) are -9.93 kcal/mol and 31.1 °C.
On to GCGTACCGAAAGGTCGC (((.(((....)))))), for which the folding enthalpy in data set [1] is -36.5 kcal/mol. In addition, the Tm in data set [2] turned out to be 63.5 °C.
In the same order, the values of GGGAACGAAAGTTGGCCC ((((((....)))..))) are -14.7 kcal/mol and 32 °C.
In the same order, the values of CGACCGGAAACGGGGTCG ((((((....)))..))) are -28.8 kcal/mol and 48.6 °C.
On to GATCAAGGTATTGATC ((((((....)))))), for which the folding enthalpy in data set [1] is -35.2 kcal/mol. In addition, the Tm in data set [2] was found to be 48.7 °C.
For the sequence GATCTGTGAGCAGATC ((((((....)))))), in data set [1], the folding enthalpy was -40 kcal/mol. In addition, in data set [2], the Tm came out at 55 °C.
The corresponding values for GTGCGCCGAAAGGCACAC (((.(((....))).))) are -29 kcal/mol and 63.7 °C.
In the same order, the values of CACCGGAAACGGTG (((((....))))) are -30 kcal/mol and 60.5 °C.
The corresponding values for GCGCTGCGAAAGCTGGGC ((.(.((....)).).)) are -24.4 kcal/mol and 62.4 °C.
With GCAGAGCGAAAGCACCGC ((.(.((....)).).)), the folding enthalpy in data set [1] was -14.2 kcal/mol. Further, the Tm in data set [2] was 45.4 °C.
Take GCGTACGAAAGTATCCGC ((((((....)))..))): the folding enthalpy in data set [1] is -23.5 kcal/mol. In addition, the Tm in data set [2] came to 38.6 °C.
The corresponding values for GCTAAGAAATTAGC (((((....))))) are -16.8 kcal/mol and 39.5 °C.
In the same order, the values of GCAGGGGAAACCCTGC ((((((....)))))) are -34.9 kcal/mol and 68.1 °C.
The corresponding values for GATCCATGTCTGGATC ((((((....)))))) are -40.9 kcal/mol and 50.5 °C.
For GGAAACACGAAAGTGTCC (((..(((....)))))), the folding enthalpy in data set [1] was -12.6 kcal/mol. Moreover, in data set [2], the Tm came out at 36.5 °C.
In the same order, the values of GGGGCAGCGAAAGCTCCC (((..(((....)))))) are -16.7 kcal/mol and 56 °C.
In the same order, the values of GCGTGTGCGAAAGCACGC (((..(((....)))))) are -9.9 kcal/mol and 57.5 °C.
In the same order, the values of GCCTGCGAAAGCATAGGC ((((((....)))..))) are -31.4 kcal/mol and 56 °C.
For GCAGCACGAAAGTGATGC (((.(((....))).))), in data set [1], the folding enthalpy was -36.2 kcal/mol. Also, the Tm in data set [2] is 69 °C.
The corresponding values for GATCATTATAATGATC ((((((....)))))) are -33.1 kcal/mol and 49.7 °C.
The corresponding values for GATCCCCTACGGGATC ((((((....)))))) are -35.3 kcal/mol and 61.9 °C.
Regarding GTACACTCGAAAGAGTAC (((..(((....)))))), the folding enthalpy in data set [1] is -13.8 kcal/mol. Besides, the Tm in data set [2] worked out at 29.4 °C.
In the same order, the values of GTTCCAGGAAACTGGAAC (((((((....))))))) are -42.2 kcal/mol and 60.4 °C.
In the same order, the values of GCATGAGGAAACTCGTGC (((.(((....))).))) are -47.4 kcal/mol and 52.9 °C.
The corresponding values for CTTTCGAAAGAAAG (((((....))))) are -19.3 kcal/mol and 47.3 °C.
GGCGGCGCGAAAGCGGCC (((..(((....)))))): the folding enthalpy in data set [1] was -9.35 kcal/mol. For the same sequence, the Tm in data set [2] came to 59.5 °C.
In the same order, the values of GGCGGCGAAAGCCTAGCC ((((((....)))..))) are -21.3 kcal/mol and 60.8 °C.
The corresponding values for GCAAGGCGAAAGCGTAGC ((.(.((....)).).)) are -11.6 kcal/mol and 40.5 °C.
In the same order, the values of GCGTGAACGAAAGTTCGC (((..(((....)))))) are -15.3 kcal/mol and 48.6 °C.
As to GAATTGCGAAAGCACTTC (((.(((....))).))), in data set [1], the folding enthalpy is -21.1 kcal/mol. Further, in data set [2], the Tm is 40.7 °C.
The corresponding values for GGTTCTGGAAACGGAACC (((((.(....).))))) are -45 kcal/mol and 52.3 °C.
In the same order, the values of GCCCTGCGAAAGCACGGC (((.(((....))).))) are -39.6 kcal/mol and 52 °C.
In the case of GGGAACGAAAGTTCCCCC ((((((....)))..))), the folding enthalpy in data set [1] was -9.06 kcal/mol. In addition, in data set [2], the Tm was 68.4 °C.
The corresponding values for GCACAGCGAAAGCCGAGC ((.(.((....)).).)) are -12.6 kcal/mol and 39.3 °C.
With GTCTGGGGAAACCTAGGC (.((.((....)).)).), the folding enthalpy in data set [1] was -19.8 kcal/mol. In addition, in data set [2], the Tm is 34.8 °C.
In the same order, the values of GCGATCCGAAAGGACGC (((.(((....)))))) are -37.7 kcal/mol and 61.3 °C.
The corresponding values for GTCTGTACGAAAGTAGAC (((..(((....)))))) are -24.2 kcal/mol and 36.4 °C.
For GCGCCGGGAAACCGGCAC (.(((((....))))).), the folding enthalpy in data set [1] was -8.63 kcal/mol. For the same sequence, the Tm in data set [2] was found to be 53.4 °C.
The corresponding values for GCGGGACCCGC ((((...)))) are -24.5 kcal/mol and 55.9 °C.

Source of the values: the array DNA melting data of Ke et al. (doi:10.1101/2024.01.08.574731).
